Screening data as filed in PubChem BioAssay.
In the library only some 3.1% were active in any assay of this set; here they are far more common.
MBD2 inh = blocks human MBD2 binding to methylated DNA; Q9UBB5; TR-FRET, MBD2 binding to methylated oligonucleotide; inhibition, % at 4.4 µM; actives 0.31% (n = 370,000); AID 686964; in the data active = inhibition above about 13%
rCAG binder = molecules binding r(CAG) RNA repeats. r(CAG) RNA repeat, TO-PRO-1 dye displacement fluorescence. inhibition, % at 3 µM. actives 1.3% (n = 370,000);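 active = inhibition above the plate cutoff, the mean of all test compounds on that plate plus 3 SD, cut at about 35% in these data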;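 note: 0% = DMSO alone and 100% = 100 µM mitoxantrone as full dye displacement; higher means more dye released from RNA so lower well fluorescence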
LEDGF integ inh = blocks HIV-1 LEDGF/p75-dependent DNA integration; actives 0.64% (n = 370,000); inhibition, % at 3.7 µM; TR-FRET IN-LEDGF/p75 DNA integration, Eu/Cy5;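 active = inhibition above the screen-wide mean plus 3 SD, cut at about 13% in these data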;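 note: signal is the Cy5 over europium emission ratio at 671 and 618 nm; 0% = plate median of compound wells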
ATG4B inhibitor = blocks human ATG4B protease cleavage of LC3 substrate. Q9Y4P1. ATG4B cleavage of LC3-PLA2, NBD-HPC fluorescence, 1 h. inhibition, % at 8.33 µM. actives 0.51% (n = 340,000). AID 504462; in the data active = inhibition above about 40%
UHRF1 MBD2 ctr = blocks human UHRF1 binding to methylated DNA; UHRF1 binding to methylated oligo, TR-FRET; inhibition, % at 4.4 µM; actives 0.75% (n = 370,000); Q96T88; in the data active = inhibition above about 21%;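 note: UHRF1 SRA domain binding a hemimethylated CpG hairpin DNA probe; 0% = median of test compound wells and 100% = reference inhibitor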
CSN deneddyl inh = CSN deneddylation inhibition | AID 651999 | actives 0.38% (n = 360,000) | inhibition, % at 12.5 µM | Q92905 | Purified CSN, SCF-Nedd8-OG deneddylation, fluorescence polarization;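 active = pattern-corrected inhibition above about 35%, with an unprinted fluorescence ratio check between 0.5 and 1.5, limit read from the data, passing the limit was not always enough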;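 note: 0% = enzyme with substrate and 100% = substrate without enzyme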
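Schedule: reaction 90 min, room temperature / Assay system: HEK293T-derived human Csn5 enzyme / Input: Csn5 at 0.24 nM final / Measure: inhibition of Csn5 cleavage, % / Control set: substrate-only high control, full reaction low control / Technique: fluorescence polarization of the substrate / Buffer or medium: Tris/NaCl/DTT buffer, pH 7.5 / Reagent: SCFSkp2-Nedd8OG substrate at 10 nM final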
IN multimer act = activates HIV-1 integrase multimerization in LEDGF counter-screen. shares compounds with LEDGF integ inh. TR-FRET HIV-1 integrase multimerization, biochemical. activation, % at 7.7 µM. actives 17% (n = 2,000); in the data active = activation above about 8.9%
TRFRET interf = counter-screen for LEDGF/p75 integration inhibitors: TR-FRET optical interference; shares compounds with LEDGF integ inh; TR-FRET optical interference counterscreen, HIV-1 IN multimerization; inhibition, % at 7.7 µM; 2,000 tested, under 10 active; AID 1053135;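 active = inhibition above the mean over all tested compounds plus 3 SD, which no compound reached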;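 note: 0% = integrase with antibodies and DMSO and 100% = antibodies without integrase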
IN-LEDGF confirm = confirmation of HIV-1 LEDGF/p75-dependent integration inhibitors; AID 1053136; TR-FRET LEDGF/p75-dependent HIV-1 integration, biochemical; inhibition, % at 3.7 µM; shares compounds with LEDGF integ inh; actives 36% (n = 2,000); in the data active = inhibition above about 14%
Numbers without * were called inactive; nt = not tested or not shown.

SMILES	MBD2 inh	rCAG binder	LEDGF integ inh	ATG4B inhibitor	UHRF1 MBD2 ctr	CSN deneddyl inh	IN multimer act	TRFRET interf	IN-LEDGF confirm
COc1cccc(NC(=O)N2CCC(C(=O)Nc3ccc(C)cc3C)CC2)c1	4	-4	38*	4	-1	3	1	-7	-4
COc1cccc(-c2cnc3c(NC=O)cc(-c4ccoc4)cn23)c1	0	18	13*	nt	-2	9	1	-7	5
CCC(=O)Nc1cccc(NC(=O)c2ccccc2Cl)c1	-1	-2	56*	3	1	-2	1	-4	1
COc1ccc(CNC(=S)NC2CCCCC2)cc1	-1	-5	0	0	-1	5	nt	nt	nt
COC(=O)[C@H](Cc1ccccc1)NC(=O)[C@H]1C[C@@]2(N3CCCC3)c3ccccc3N(C(=O)OC(C)(C)C)[C@H]2N1C(=O)OC(C)(C)C	0	2	0	nt	0	nt	nt	nt	nt
CN(C)c1ccc(/C=C2\C(=N)N3N=C(CC(=O)N4CCCC4)SC3=NC2=O)cc1Br	2	16	7	0	-2	6	nt	nt	nt
COc1ccc(C(=O)NCCC(C)C)cc1S(=O)(=O)N1CCOCC1	5	0	-3	-10	12	-1	nt	nt	nt
CCOC(=O)CN1C(=O)N(c2ccc(OC)cc2)[C@H]2CC3c4ccccc4C[C@]3(C)[C@@H](C(=O)N(C)C3CCCCC3)C[C@H]21 (stereo partly specified)	0	6	0	nt	-1	nt	nt	nt	nt
COC(=O)\C(C(C)=O)=C(/C=C/C=C/C=C/N(C)C)N(C)C	11	22	56*	7	55*	17	8	-43	59*
COC1=CC(=O)c2nc(Cl)ccc2C1=O	-2	5	32*	nt	11	22	2	-8	58*
CCc1nnc(NS(=O)(=O)c2ccc(NS(=O)(=O)c3ccccc3[N+](=O)[O-])cc2)s1	0	12	-2	1	3	-4	nt	nt	nt
Cc1cc(N2C(=O)C(O)=C(C(=O)c3ccc(C)o3)C2c2cccc(Oc3ccccc3)c2)no1 (stereo unspecified)	1	31	5	3	2	3	nt	nt	nt
CC(=O)c1ccc(NC(=S)NC(=O)Cc2ccc(Cl)cc2)cc1	0	-1	15*	-9	4	-2	8	-28	-3
CCC[C@H]1[C@@H](NC(=S)Nc2ccccc2Cl)CC[C@@]23CCCN2C(=O)CCC[C@@H]13	-5	nt	7	nt	-1	nt	nt	nt	nt
COc1ccc([N+](=O)[O-])cc1NC(=S)NC(C)=O	-5	0	1	-4	-1	8	nt	nt	nt
Cc1ccc(N=Nc2c(N)n[nH]c2N)cc1	-4	4	0	1	-5	5	nt	nt	nt
CCOC(=O)N1CCN(C(=O)COc2ccc(S(=O)(=O)NC3CCCCC3)cc2C)CC1	-8	-8	16*	-3	-1	-2	2	-7	-2
COC(=O)[C@]12C[C@H](CC(=O)N3CCOCC3)C(=O)N(Cc3ccco3)C1=C[C@H](COCc1ccccc1)O[C@@H]2C	0	3	2	nt	0	nt	nt	nt	nt
COCCNC(=O)C1(S(=O)(=O)c2ccccc2)CC=CC1	-6	4	24*	6	0	3	0	0	0
COc1cc(C(=O)O)c2c(c1C)OC(=O)c1c(C)cc(O)c(C=O)c1O2	1	4	17*	21	4	-1	0	2	38*
CCCCCCCCN1C(=O)[C@@H](CC(=O)N2CCSCC2)C[C@@]2(C(=O)OC)C1=C[C@H](C(C)(C)C)O[C@@H]2C	2	2	-1	nt	1	nt	nt	nt	nt
Nc1cccnc1Sc1ccc(Cl)cc1	-3	2	-2	2	0	-1	nt	nt	nt
O=C(Nc1nccs1)c1ccc(S(=O)(=O)N2CCCCC2)cc1	2	2	15*	0	2	1	0	-1	2
